Experimental data from different studies.
Compare with care: the assays were run in different laboratories.
Chymotrypsinogen A: Chymotrypsinogen A (Bos taurus, UniProt P00766)
Toll-like receptor 1/2: Toll-like receptor 1/2 (Homo sapiens, UniProt O60603+Q15399)

CCCC[C@H](NC(=O)[C@H](CCCCN)NC(=O)[C@H](CO)NC(=O)[C@H](CO)NC(=O)OCc1ccccc1)C(=O)N[C@@H](Cc1ccccc1)B(O)O  Ki (Chymotrypsinogen A; enzyme activity; inhibitor; fluorescence): 18.1 nM
Cc1cnc(-c2ccc(-c3ccc(NC(=O)Nc4c(F)cc(F)cc4F)cc3F)c3c2C(=O)NC3)[nH]1  Kd (Myosin-IIIb (MYO3B, Homo sapiens, UniProt Q8WXR4); binding; competition with immobilised ligand): 76 nM
CNc1ccc([N+](=O)[O-])cc1-n1cnc(-c2ccc3ccccc3c2)c1  EC50 (Toll-like receptor 1/2; reporter gene; agonist): 420 nM
CCOCc1nc(O)c(-c2nnc(Cc3ccc(Cl)cn3)o2)c(O)c1-c1c(OC)cccc1OC  EC50 (Apelin receptor (Aplnr, Mus musculus, UniProt Q9WV08); cAMP; agonist): 0.03 nM
Cc1cc2nc3c(=O)[nH]c(=O)nc-3n(C[C@H](O)[C@H](O)[C@H](O)COP(=O)(O)OP(=O)(O)OC[C@H]3O[C@@H](n4cnc5c(N)ncnc54)[C@H](O)[C@@H]3O)c2cc1C  Kd (Pumilio homolog 2 (Homo sapiens, UniProt Q8TB72); binding; lysate): 15 nM
CNc1ccc([N+](=O)[O-])cc1-n1cnc(-c2cc(F)c(F)cc2F)c1  EC50 (Toll-like receptor 1/2; reporter gene; agonist): > 100000 nM
CC(C)C[C@H](NC(=O)[C@H](Cc1ccccc1)NC(=O)[C@@H](N)Cc1ccc(O)cc1)C(=O)N[C@@H](Cc1ccccc1)C(=O)N[C@@H](CCCNC(=N)N)C(=O)N1CCC[C@H]1C(=O)N[C@@H](CCCNC(=N)N)C(=O)N[C@@H](CC(N)=O)C(N)=O  EC50 (Neuromedin-U receptor 1 (Mus musculus, UniProt O55040); β-arrestin recruitment; agonist): 11.5 nM
CCCC[C@H](NC(=O)[C@H](CCC(N)=O)NC(=O)[C@H](CO)NC(=O)[C@H](Cc1ccccc1)NC(=O)CCCCCN)C(=O)N[C@@H](CCCBr)B1O[C@@H]2C[C@@H]3C[C@@H](C3(C)C)[C@]2(C)O1  Ki (Chymotrypsinogen A; enzyme activity; inhibitor; fluorescence): 496 nM
O=C(CCn1cc(CN2CCN(c3cc4c(cc3F)c(=O)c(C(=O)O)cn4C3CC3)CC2)nn1)Nc1ccc(S[C@@H]2O[C@H](CO)[C@H](O)[C@H](O)[C@H]2O)cc1  Ki (PA-I galactophilic lectin (lecA, Pseudomonas aeruginosa, UniProt Q05097); ligand displacement; FP): 4290 nM
CNc1ccc([N+](=O)[O-])cc1-n1cnc(-c2ccc(C#N)cc2)c1  EC50 (Toll-like receptor 1/2; reporter gene; agonist): 210 nM
Cc1cc(Nc2cc3ncccc3c(N[C@@H]3C[C@H]4CC[C@@H](C3)N4CCC#N)n2)n[nH]1  Kd (Cyclin-dependent kinase 4, with cyclin D1 (CDK4, Homo sapiens, UniProt P11802); binding; competition with immobilised ligand): 150 nM
CCn1c(-c2nc3ccc(C(=O)N4CCCC(N)C4)cc3n2C)cc2ccccc21 (centres unmarked)  EC50 (Muscarinic acetylcholine receptor M2 (CHRM2, Homo sapiens, UniProt P08172); calcium signal; agonist): > 15800 nM
CCCC[C@H](NC(=O)[C@H](CCC(N)=O)NC(=O)[C@H](CO)NC(=O)CCCCCN)C(=O)N[C@@H](CCCBr)B(O)O  Ki (Chymotrypsinogen A; enzyme activity; inhibitor; fluorescence): 251 nM
CNc1ccc(C#N)cc1-n1cnc(-c2ccc([N+](=O)[O-])cc2)c1  EC50 (Toll-like receptor 1/2; reporter gene; agonist): 11000 nM
